Assay results: ChEMBL document CHEMBL1629603, “Voriconazole increases while itraconazole decreases plasma meloxicam concentrations” (Antimicrob Agents Chemother, 2009)
Calls of active or inactive are those of the source. No cut-off for these calls is given here.

What was measured:
[1] = system: Plasma; experiment: Fraction unbound in human at 15 mg, po pretreated with voriconazole at 400 mg, po every 12 hrs for 1 day and 200, po mg every 12 hrs for one additional day; format: ADME, organism-based; conditions: in vivo
In short: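 Healthy volunteers, open-label randomized crossover; 15 mg oral meloxicam given fasted 1 h after the last voriconazole dose. Plasma drawn 5 h post-dose; 1 ml ultrafiltered (YM30 filter, 1,200 x g, 25°C, 30 min). Unbound meloxicam measured by LC-MS/MS (positive ion, piroxicam internal standard; standards 0.5–50 ng/ml), all samples in one run.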

[2] = system: Homo sapiens; experiment: Inhibition of TxB2 production in human blood at 15 mg, po after 24 hrs by enzyme immunoassay pretreated with voriconazole at 400 mg, po every 12 hrs for 1 day and 200, po mg every 12 hrs for one additional day; format: functional
In short: (§1)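 Design: 12 healthy males, Latin-square three-phase crossover, 4-week washout; 15 mg oral meloxicam given fasted 1 h after the last voriconazole dose. Blood taken before and at 5, 8, 12, 24, 48 h into glass tubes without anticoagulant, clotted 1 h at 37°C. Serum TxB2 measured by enzyme immunoassay. Reported as percent decrease versus each subject's own baseline.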

[3] = system: Homo sapiens; experiment: Inhibition of TxB2 production in human blood at 15 mg, po after 5 hrs by enzyme immunoassay pretreated with voriconazole at 400 mg, po every 12 hrs for 1 day and 200, po mg every 12 hrs for one additional day; format: functional; in short: as §1
[4] = system: Homo sapiens; experiment: Inhibition of TxB2 production in human blood at 15 mg, po after 12 hrs by enzyme immunoassay pretreated with voriconazole at 400 mg, po every 12 hrs for 1 day and 200, po mg every 12 hrs for one additional day; format: functional; in short: as §1
[5] = system: Homo sapiens; experiment: Toxicity in human assessed as photophobia at 400 mg, po every 12 hrs for 1 day and 200, po mg every 12 hrs for one additional day; format: organism-based; conditions: in vivo
[6] = system: Homo sapiens; experiment: Inhibition of TxB2 production in human blood at 15 mg, po after 8 hrs by enzyme immunoassay pretreated with voriconazole at 400 mg, po every 12 hrs for 1 day and 200, po mg every 12 hrs for one additional day; format: functional; in short: as §1
[7] = system: Homo sapiens; experiment: Inhibition of TxB2 production in human blood at 15 mg, po after 48 hrs by enzyme immunoassay pretreated with voriconazole at 400 mg, po every 12 hrs for 1 day and 200, po mg every 12 hrs for one additional day; format: functional; in short: as §1
[8] = system: Homo sapiens; experiment: Toxicity in human assessed as altered color vision changes at 400 mg, po every 12 hrs for 1 day and 200, po mg every 12 hrs for one additional day; format: organism-based; conditions: in vivo
[9] = Cmax in human at 15 mg, po; format: ADME, organism-based; design: dose 15 mg, route oral; conditions: in vivo
In short: (§2)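 Healthy male volunteers (n=12), randomized three-phase Latin-square crossover with 4-week washout; single oral dose after overnight fast, lunch at 4 h. Venous plasma sampled predose and 1–72 h, stored –70°C; total drug by LC-MS/MS (piroxicam internal standard). Cmax and Tmax read directly from concentration data; AUC0-72 by linear (rising) / log (descending) trapezoidal rule.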

[10] = Tmax in human at 15 mg, po; format: ADME, organism-based; conditions: in vivo; in short: as §2
[11] = system: Homo sapiens; experiment: Inhibition of TxB2 production in human blood at 15 mg, po after 5 hrs by enzyme immunoassay; format: functional
In short: (§3)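 Ex vivo COX-1 index in healthy volunteers. Blood drawn without anticoagulant before and 5, 8, 12, 24, 48 h after the single oral dose, then clotted 1 h at 37°C. Serum TxB2 measured by enzyme immunoassay. Percent decrease calculated against each subject's own predose baseline, within a crossover with control or azole-pretreated phases.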

[12] = AUC (0 to 72 hrs) in human at 15 mg, po; format: ADME, organism-based; design: dose 15 mg, time < 72 hr, route oral; conditions: plasma; in short: as §2
[13] = system: Homo sapiens; experiment: Inhibition of TxB2 production in human blood at 15 mg, po after 48 hrs by enzyme immunoassay pretreated with itraconazole at 200 mg, po qd for 4 days; format: functional; in short: as §3
[14] = Protein binding in human at 15 mg, po pretreated with itraconazole at 200 mg, po qd for 4 days measured after 5 hrs last post dose; format: ADME, organism-based; conditions: plasma, read-out: PPB (converted)
In short: (§4)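 Plasma drawn 5 h after the single oral dose in each crossover phase (control, voriconazole 400 mg q12h day 1 then 200 mg q12h day 2, or itraconazole 200 mg daily for 4 days, last azole dose 1 h before). Ultrafiltered through a YM30 membrane at 1,200 x g, 25°C, 30 min. Free drug by LC-MS/MS; bound fraction derived from free versus total.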

[15] = system: Homo sapiens; experiment: Inhibition of TxB2 production in human blood at 15 mg, po after 12 hrs by enzyme immunoassay; format: functional; in short: as §3
[16] = system: Plasma; experiment: Fraction unbound in human plasma at 15 mg, po; format: ADME, organism-based; conditions: in vivo; in short: as §4
[17] = system: Homo sapiens; experiment: Inhibition of TxB2 production in human blood at 15 mg, po measured up to 48 hrs by enzyme immunoassay pretreated with itraconazole at 200 mg, po qd for 4 days; format: functional, organism-based; in short: as §3
[18] = system: Homo sapiens; experiment: Inhibition of TxB2 production in human blood at 15 mg, po after 8 hrs by enzyme immunoassay; format: functional; in short: as §3
[19] = Protein binding in human plasma at 15 mg, po after 5 hrs; format: ADME, organism-based; conditions: read-out: PPB (converted); in short: as §4
[20] = system: Homo sapiens; experiment: Inhibition of TxB2 production in human blood at 15 mg, po after 48 hrs by enzyme immunoassay; format: functional; in short: as §3
[21] = Protein binding in human at 15 mg, po pretreated with voriconazole at 400 mg, po every 12 hrs for 1 day and 200, po mg every 12 hrs for one additional day measured after 5 hrs last post dose; format: ADME, organism-based; conditions: plasma, read-out: PPB (converted); in short: as §4
[22] = system: Homo sapiens; experiment: Inhibition of TxB2 production in human blood at 15 mg, po after 24 hrs by enzyme immunoassay; format: functional; in short: as §3
[23] = system: Plasma; experiment: Fraction unbound in human at 15 mg, po pretreated with itraconazole at 200 mg, po qd for 4 days; format: ADME, organism-based; conditions: in vivo, 96 h; in short: as §4

## C[C@@H](c1ncncc1F)[C@](O)(Cn1cncn1)c1ccc(F)cc1F [VORICONAZOLE]
[1]
  Fu: 0.17%
[2]
  inhibition (INH): 31%
[3]
  inhibition (INH): 37%
[4]
  inhibition (INH): 49%
[5]
  Activity: Toxic
[6]
  inhibition (INH): 46%
[7]
  inhibition (INH): 14%
[8]
  Activity: Toxic

## Cc1cnc(NC(=O)C2=C(O)c3ccccc3S(=O)(=O)N2C)s1 [MELOXICAM]
[9]
  Cmax: 1250 ng/mL
[10]
  Tmax: 4 h
[11]
  inhibition (INH): 30%
[12]
  AUC(0-t) at 72 h: 32400 ng·h/mL
[13]
  inhibition (INH): 29%
[14]
  fraction unbound at 5 h: 0.0018
[15]
  inhibition (INH): 56%
[16]
  Fu: 0.18%
[17]
  inhibition: inactive
[18]
  inhibition (INH): 37%
[19]
  fraction unbound at 5 h: 0.0017
[20]
  inhibition (INH): 25%
[21]
  fraction unbound at 5 h: 0.0017
[22]
  inhibition (INH): 28%

## CCC(C)n1ncn(-c2ccc(N3CCN(c4ccc(OCC5COC(Cn6cncn6)(c6ccc(Cl)cc6Cl)O5)cc4)CC3)cc2)c1=O (stereo not drawn) [ITRACONAZOLE]
[23]
  Fu: 0.18%
